This note sets out measurements from ChEMBL document CHEMBL1671697, “Lipophilic bisphosphonates are potent inhibitors of Plasmodium liver-stage growth” (Antimicrob Agents Chemother, 2010).

Each structure is given as a SMILES string. Active and inactive are the calls of the source. No cut-off for these calls is given here.

Series [1] concerns Plasmodium berghei. The series is described as follows: Antiplasmodial activity against Plasmodium berghei NK65 infected in C57BL/6 mouse assessed as completed protection of mouse, ip administered once daily via a regimen of day 2, 1 pre-infection, on day of infection followed by a regimen of day 1 and 2 post infection for 5 days measured after 28 days. It is filed as functional, organism-based. The method, boiled down:
(§1)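 Mice were given compound i.p. once daily from 2 days before to 2 days after sporozoite challenge (5 doses). Challenge was 3,000 infectious P. berghei sporozoites. Parasitemia was followed by blood smear until 3–5%, then mice were sacrificed. Complete protection means no blood-stage parasites in smears; observation lasted 28 days.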

Series [2] concerns Plasmodium falciparum. Put plainly: Antiplasmodial activity against chloroquine-sensitive Plasmodium falciparum 3D7 assessed as suppression of parasitemia by microscopic analysis.
For series [3], the system named is Plasmodium berghei. The series is described as follows: Antimalarial activity against Plasmodium berghei NK65 infected in human HepG2 cells after 48 hrs by RT-PCR. Format: functional, organism-based. The settings on record: NK65, HepG2, 48 h. The essentials:
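P. berghei NK65 sporozoites (10,000 per well) added to human HepG2 monolayers seeded the day before, in DMEM with 10% FBS, with compound diluted in PBS; 37°C, 5% CO2, 48 h. Medium and compound were renewed at 24 h. Parasite 18S rRNA copies were quantified by real-time PCR against a plasmid standard and expressed relative to untreated control. IC50 was obtained by nonlinear regression.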

The test system of series [4] is Plasmodium berghei. Put plainly: Antiplasmodial activity against Plasmodium berghei NK65 infected in 12 wk old C57BL/6 mouse assessed as prepatent period at 0.5 mg/kg, ip administered once daily via a regimen of day 2, 1 pre-infection, on the day of infection followed by day 1 postinfection for 4 days by microscopic analysis. It is filed as functional. The settings on record: route intraperitoneal.

For series [5], the system named is Plasmodium berghei. Put plainly: Antiplasmodial activity against 3000 Plasmodium berghei NK65 liver stage sporozoites infected in 12 wk old C57BL/6 mouse assessed as delay in prepatent period at 1.5 mg/kg, ip administered once daily via a regimen of day 2, 1 pre-infection, on the day of infection followed by day 1 and 2 postinfection for 5 days by microscopic analysis. Format: functional. To be noted: route intraperitoneal. The essentials: as §1

Series [6] has as its system Plasmodium falciparum. Put plainly: Antiplasmodial activity against chloroquine-resistant Plasmodium falciparum W2mef assessed as suppression of parasitemia by microscopic analysis.
Series [7] has as its system Plasmodium berghei. Put plainly: Antiplasmodial activity against Plasmodium berghei NK65 infected in 12 wk old BALB/c mouse assessed as prepatent period at 5 mg/kg, ip administered once daily via a regimen of day 2, 1 pre-infection, on the day of infection followed by day 1 and 2 postinfection […] by microscopic analysis. Format: functional. To be noted: route intraperitoneal.

The nature of series [8]: Inhibition of Plasmodium vivax FPPS.
Series [9] deals with Plasmodium berghei. Put plainly: Antiplasmodial activity against 5 X 10^6 blood stream Plasmodium berghei NK65 infected in 12 wk old C57BL/6 mouse assessed as prepatent period at 1.5 mg/kg, ip administered once daily via a regimen of day 2, 1 pre-infection, on the day of infection followed by day 1 and 2 postinfection for 5 days by microscopic analysis. Format: functional. To be noted: route intraperitoneal. The essentials:
(§2)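 Mice, five per group, were dosed i.p. daily for 5 days and challenged on day 0 with 5 × 10^6 blood-stage P. berghei parasites. Parasitemia was monitored by blood smear, and the delay in prepatent period was recorded.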

A short description of series [10]: Inhibition of Plasmodium vivax GGPPS.
The nature of series [11]: Cytotoxicity against human HepG2 cells after 22 hrs. Format: cell-based. To be noted: read-out: TC50. The method, boiled down:
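HepG2 cells were seeded at 70% confluence the day before treatment, then exposed to a range of inhibitor concentrations for 22 h at 37°C, 5% CO2. CellTiter One reagent was then added for 2 h more, and OD495 was read. IC50 (TC50) was fit by nonlinear regression of percent viable cells against concentration.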

Series [12] can be described thus: Partition coefficient, log P of the compound. It is filed as physicochemical. The settings on record: octanol/water.
The subject of series [13] is Plasmodium berghei. Put plainly: Antiplasmodial activity against Plasmodium berghei NK65 infected in 12 wk old C57BL/6 mouse assessed as prepatent period at 1.5 mg/kg, ip administered once daily via a regimen of day 2, 1 pre-infection, on the day of infection followed by day 1 and 2 postinfection for 5 days by microscopic analysis. The settings on record: route intraperitoneal. Format: functional.

Series [14] deals with Plasmodium berghei. Put plainly: Antiplasmodial activity against 5 X 10^6 blood stream Plasmodium berghei NK65 infected in 12 wk old C57BL/6 mouse assessed as delay in prepatent period at 1.5 mg/kg, ip administered once daily via a regimen of day 2, 1 pre-infection, on the day of infection followed by day 1 and 2 postinfection for 5 days by microscopic analysis. Format: functional. To be noted: route intraperitoneal. The method, boiled down: as §2

Series [15] relates to Plasmodium berghei. The series is described as follows: Antiplasmodial activity against 5 X 10^6 blood stream Plasmodium berghei NK65 infected in 12 wk old C57BL/6 mouse assessed as parasitemia at 1.5 mg/kg, ip administered once daily via a regimen of day 2, 1 pre-infection, on the day of infection followed by day 1 and 2 postinfection for 5 days by microscopic analysis. It is filed as functional. To be noted: route intraperitoneal. The method, boiled down: as §2

The subject of series [16] is Plasmodium berghei. Put plainly: Antiplasmodial activity against 3000 Plasmodium berghei NK65 liver stage sporozoites infected in 12 wk old C57BL/6 mouse assessed as delay in prepatent period at 0.8 mg/kg, ip administered once daily via a regimen of day 2, 1 pre-infection, on the day of infection followed by day 1 and 2 postinfection for 5 days by microscopic analysis. It is filed as functional. To be noted: route intraperitoneal. The method, boiled down:
as §1

The test system of series [17] is Plasmodium berghei. The series is described as follows: Antiplasmodial activity against Plasmodium berghei NK65 infected in 12 wk old C57BL/6 mouse assessed as prepatent period at 0.8 mg/kg, ip administered once daily via a regimen of day 2, 1 pre-infection, on the day of infection followed by day 1, 2 and 3 days postinfection […] by microscopic analysis. It is filed as functional. To be noted: route intraperitoneal.

Take `CCCCCCCCCCOc1ccc[n+](CC(P(=O)([O-])O)P(=O)(O)O)c1` (centres undefined): the outcome in series [1] was Active. In addition, the IC50 (commonly the midpoint of a concentration-inhibition curve) is 0.67 µM in series [2]; 10 µM in [3]; 0.59 µM in series [6]; 1.5 µM in [8]; 0.56 µM in series [10]. In addition, the Activity in [4] is 3 days; in series [5], greater than 28 days; in series [7], greater than 28 days; in series [9], 5 days; in [13], greater than 28 days; in [14], 4 days. Also, the Activity in series [15] is listed as 0.01%. Also, the Ki – broadly, the equilibrium dissociation constant of an inhibitor or competing ligand from its target – in series [8] came out at 0.043 µM; in series [10], 0.013 µM. Moreover, in series [11], the CC50 at 22 h turned out to be 2000 µM. Further, the logP (as a rule, the decadic logarithm of the partition coefficient of the neutral form, usually between octanol and water) in series [12] (read-out: logP) was -1.2.
Regarding `CC[C@H](C)C(=O)O[C@H]1C[C@H](O)C=C2C=C[C@H](C)[C@H](CC[C@@H](O)C[C@@H](O)CC(=O)O)[C@H]21` [PRAVASTATIN SODIUM], the IC50 in series [3] is greater than 200 µM.
For `CCCCCCCCN(C)CC(P(=O)(O)O)P(=O)(O)O`, the Activity turned out to be 3 days in [16] and 7 days in series [17]. In addition, the concentration for half-maximal inhibition (IC50) in series [2] is 0.65 µM; in series [3] it was 8.8 µM; in [6] it was 2 µM; in [8] it was 1.5 µM; in series [10], 0.63 µM. Moreover, the inhibition constant Ki was found to be 0.043 µM in series [8] and 0.015 µM in [10]. Besides, the CC50 at 22 h in series [11] is 1000 µM. In [12], the logP is given as -4.1.
